Source: ChEMBL document CHEMBL4257564, “Rational Design, Synthesis, and Pharmacological Characterization of Novel Ghrelin Receptor Inverse Agonists as Potential Treatment against Obesity-Related Metabolic Diseases” (J Med Chem, 2018)

Experiments:
[1] = target: T1, Growth hormone secretagogue receptor type 1 (Homo sapiens, UniProt Q92847); assay: Antagonist activity at recombinant human GHSR1a expressed in HEK293 cells assessed as inhibition of ghrelin-induced intracellular calcium release incubated for 20 secs and measured after 2 mins by FLIPR assay; format: functional, cell-based
T1 sequence (Q92847 whole entry): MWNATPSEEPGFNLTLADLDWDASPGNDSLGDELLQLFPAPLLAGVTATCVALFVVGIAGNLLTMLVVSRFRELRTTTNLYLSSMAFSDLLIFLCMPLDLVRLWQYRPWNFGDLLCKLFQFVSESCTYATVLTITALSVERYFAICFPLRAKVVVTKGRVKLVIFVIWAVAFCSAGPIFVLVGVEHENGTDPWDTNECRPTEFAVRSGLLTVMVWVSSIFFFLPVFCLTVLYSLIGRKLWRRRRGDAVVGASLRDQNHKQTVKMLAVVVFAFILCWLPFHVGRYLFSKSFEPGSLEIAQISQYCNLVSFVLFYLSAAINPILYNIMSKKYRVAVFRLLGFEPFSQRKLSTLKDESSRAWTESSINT
How it was run: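 HEK293/GHSR1a cells were dye-loaded for 30-60 min. Compounds and 10 nM ghrelin were added at t = 20 s, with a 15 min compound preincubation described. Calcium response was read for 2 min. IC50 was taken from dose-response fits of the reduction in ghrelin response; mean of at least two independent runs done in triplicate.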

[2] = target: T1, Growth hormone secretagogue receptor type 1; assay: Inverse agonist at recombinant human GHSR1a expressed in HEK293 cells assessed as decrease in IP1 accumulation after 1 hr by IP1-d2-based HTRF assay; format: functional, cell-based
How it was run: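 HEK293 cells stably expressing human GHSR1a were seeded on Matrigel in complete DMEM for 18–22 h at 37 °C, 5% CO2. Compound in stimulation buffer was applied for 1 h at 37 °C. IP1-d2 and Tb-cryptate were then added for 1 h at room temperature, with HTRF read at 620/665 nm. Mean of at least two independent runs in triplicate.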

[3] = target: T1, Growth hormone secretagogue receptor type 1; assay: Agonist activity at recombinant human GHSR1a expressed in HEK293 cells assessed as induction of intracellular calcium release after 15 mins by FLIPR assay; format: functional, cell-based; details: read-out: EC50
How it was run: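 HEK293 cells stably expressing human GHSR1a, seeded 24 h before the run, then loaded with calcium dye for 30-60 min at room temperature or 37 °C. DMSO-dissolved compounds were added and intracellular calcium release was monitored by FLIPR fluorescence.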

[4] = Clearance in human liver microsomes at 0.625 uM preincubated for 5 mins followed by NADPH addition and measured after 60 mins by LC-MS/MS analysis; format: ADME, microsome; details: read-out: CLH
How it was run: (§1)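 Liver microsomes (0.625 mg/mL protein) in 50 mM potassium phosphate pH 7.4 with 0.625 µM test item, prewarmed 5 min at 37 °C. Reaction started with NADPH (5 mM solution). Samples taken at 0, 5, 15, 30 and 60 min into cold MeCN with internal standard, analysed by LC-MS/MS. Intrinsic clearance derived by the half-life approach.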

[5] = Clearance in dog liver microsomes at 0.625 uM preincubated for 5 mins followed by NADPH addition and measured after 60 mins by LC-MS/MS analysis; format: ADME, Canis lupus familiaris, microsome; details: read-out: CLH; how it was run: as §1
[6] = Clearance in mouse liver microsomes at 0.625 uM preincubated for 5 mins followed by NADPH addition and measured after 60 mins by LC-MS/MS analysis; format: ADME, microsome; details: read-out: CLH; how it was run: as §1
[7] = Clearance in rat liver microsomes at 0.625 uM preincubated for 5 mins followed by NADPH addition and measured after 60 mins by LC-MS/MS analysis; format: ADME, microsome; details: read-out: CLH; how it was run: as §1

| SMILES | IC50 [1] | EC50 ([2]; read-out: EC50) | EC50 [3] | EC50 ([2]; hek293) | microsomal CLint at 0.625 µM [4] | microsomal CLint at 0.625 µM [5] | microsomal CLint at 0.625 µM [6] | microsomal CLint at 0.625 µM [7] |
| --- | --- | --- | --- | --- | --- | --- | --- | --- |
| Cc1cn2cc(C(C)NC(=O)N(C)C3CCN(C)CC3)nc2s1 (configuration not stated) | > 30000 nM | – | > 30000 nM | Not Active | – | – | – | – |
| Cc1cc(-c2ccc3c(c2)CCC3N2CCC(N(C)C(=O)N[C@@H](CC3CC3)c3ccc(-c4cnccn4)c(Cl)c3Cl)CC2)ncn1 (some centres not stated) | 4540 nM | 484 nM | – | – | – | – | – | – |
| Cc1cc(-c2ccc3c(c2)CCC3N2CCC(N(C)C(=O)N[C@@H](C)c3ccc(C(=O)O)c(Cl)c3Cl)CC2)ncn1 (some centres not stated) | > 30000 nM | – | – | Not Active | – | – | – | – |
| Cc1cc(-c2ccc3c(c2)CC[C@H]3N2CC3(CCN(C(=O)N[C@@H](C)c4ccc(-c5cnccn5)c(Cl)c4Cl)CC3)C2)ncn1 | 1210 nM | 483 nM | > 30000 nM | – | – | – | – | – |
| Cc1cc(-c2ccc3c(c2)CCC3N2CCC(N(C)C(=O)N[C@@H](C)c3ccc(C4CC4)c(Cl)c3Cl)CC2)ncn1 (some centres not stated) | 2870 nM | 298 nM | – | – | – | – | – | – |
| COc1ccc([C@H](CC2CC2)NC(=O)N(C)C2CCN(C3CCc4cc(-c5cc(C)ncn5)ccc43)CC2)c(Cl)c1Cl (some centres not stated) | 1800 nM | 439 nM | – | – | – | – | – | – |
| Cc1cc(-c2ccc3c(c2)CCC3N2CCC(N(C)C(=O)N[C@H](c3ccc(-c4cnccn4)c(Cl)c3Cl)C(F)(F)F)CC2)ncn1 (some centres not stated) | 8080 nM | 2160 nM | – | – | – | – | – | – |
| COc1ccc([C@H](C)NC(=O)N(C)C2CCN(C3CCc4cc(O)ccc43)CC2)c(Cl)c1Cl (some centres not stated) | 1300 nM | – | – | Not Active | 87.1 µL/min/mg | – | 117 µL/min/mg | – |
| Cc1cc(-c2ccc3c(c2)CCC3N2CCC(N(C)C(=O)N[C@@H](C)c3ccc(N)c(Cl)c3Cl)CC2)ncn1 (some centres not stated) | 571 nM | 121 nM | – | – | – | – | – | – |
| Cc1ccc2c(c1)CCC2N1CCC(N(C)C(=O)N[C@@H](C)c2ccc(O)c(Cl)c2Cl)CC1 (some centres not stated) | 1170 nM | 189 nM | – | – | – | – | – | – |
| CCN(C(=O)N[C@@H](C)c1ccc(C#CC2CC2)c(Cl)c1Cl)C1CCN(C2CCc3cc(-c4cc(C)ncn4)ccc32)CC1 (some centres not stated) | 2920 nM | 937 nM | – | – | – | – | – | – |
| Cc1cc(-c2ccc3c(c2)CCC3N2CCC(N(C)C(=O)N[C@@H](CC3CC3)c3cccc(Cl)c3Cl)CC2)ncn1 (some centres not stated) | 5400 nM | 970 nM | – | – | – | – | – | – |
| Cc1cc(-c2ccc3c(c2)CC[C@H]3N2CC3(CCN(C(=O)N[C@@H](C)c4cccc(Cl)c4Cl)CC3)C2)ncn1 | 4010 nM | – | > 30000 nM | Not Active | – | – | – | – |
| Cc1ccc2c(c1)CCC2N1CCC(N(C)C(=O)N[C@@H](C)c2ccc(C3CC3)c(Cl)c2Cl)CC1 (some centres not stated) | 2370 nM | – | – | Not Active | – | – | – | – |
| Cc1cc(-c2ccc3c(c2)CCC3N2CCC(N(C)C(=O)NCc3ccc(C#CC4CC4)c(Cl)c3Cl)CC2)ncn1 (configuration not stated) | 1130 nM | – | – | Not Active | – | – | – | – |
| Cc1cc(-c2ccc3c(c2)CCC3N2CCC(N(C)C(=O)NC(C)c3cccc(Cl)c3Cl)CC2)ncn1 (configuration not stated) | 2330 nM | – | > 30000 nM | Not Active | – | – | – | – |
| C[C@H](NC(=O)N(C)C1CCN(C2CCc3ccccc32)CC1)c1ccc(C#CC2CC2)c(Cl)c1Cl (some centres not stated) | 919 nM | – | – | Not Active | – | – | – | – |
| C[C@H](NC(=O)N(C)C1CCN(C2CCc3cc(-c4ncccn4)ccc32)CC1)c1ccc(C#CC2CC2)c(Cl)c1Cl (some centres not stated) | 798 nM | 634 nM | – | – | – | – | – | – |
| Cc1cn2cc(CNC(=O)N(C)C3CCN(C)CC3)nc2s1 | > 30000 nM | – | > 30000 nM | Not Active | – | – | – | – |
| Cc1cc(-c2ccc3c(c2)CC[C@@H]3N2CCC(N(C)C(=O)N[C@@H](C)c3ccc(C#CC4CC4)c(Cl)c3Cl)CC2)ncn1 | 1280 nM | 1280 nM | – | – | – | – | – | – |
| Cc1ccc2c(c1)CCC2N1CCC(N(C)C(=O)N[C@@H](C)c2ccc(C#C[Si](C)(C)C)c(Cl)c2Cl)CC1 (some centres not stated) | 2000 nM | – | – | Not Active | – | – | – | – |
| COc1ccc([C@H](C)NC(=O)N(C)C2CCN(C3CCc4cc(N)ccc43)CC2)c(Cl)c1Cl (some centres not stated) | 1510 nM | – | – | Not Active | 47.1 µL/min/mg | – | 70.4 µL/min/mg | – |
| Cc1cc(-c2ccc3c(c2)CCC3N2CCC(N(C)C(=O)NCc3cccc(Cl)c3Cl)CC2)ncn1 (configuration not stated) | 2700 nM | – | – | Not Active | – | – | – | – |

Stronger by IC50 [1], values ahead:

| IC50 [1] | EC50 ([2]; read-out: EC50) | EC50 [3] | EC50 ([2]; hek293) | microsomal CLint at 0.625 µM [4] | microsomal CLint at 0.625 µM [5] | microsomal CLint at 0.625 µM [6] | microsomal CLint at 0.625 µM [7] | SMILES |
| --- | --- | --- | --- | --- | --- | --- | --- | --- |
| 530 nM | 363 nM | – | – | – | – | – | – | Cc1cc(-c2ccc3c(c2)CCC3N2CCC(N(C)C(=O)N[C@@H](C)c3ccc(C#CC4CC4)c(Cl)c3Cl)C(C)(C)C2)ncn1 (some centres not stated) |
| 329 nM | 73 nM | – | – | 80.3 µL/min/mg | 168 µL/min/mg | 217 µL/min/mg | 143 µL/min/mg | COc1ccc([C@H](C)NC(=O)N(C)C2CCN(C3CCc4cc(C)ccc43)CC2)c(Cl)c1Cl (some centres not stated) |
| 315 nM | 40.7 nM | – | – | 241 µL/min/mg | – | 388 µL/min/mg | 271 µL/min/mg | COc1ccc([C@H](C)NC(=O)N(C)C2CCN(C3CCc4cc(Cl)ccc43)CC2)c(Cl)c1Cl (some centres not stated) |
| 171 nM | 67 nM | – | – | 94.2 µL/min/mg | 241 µL/min/mg | 122 µL/min/mg | 69.5 µL/min/mg | COc1ccc([C@H](C)NC(=O)N(C)C2CCN(C3CCc4cc(-c5cc(C)ncn5)ccc43)CC2)c(Cl)c1Cl (some centres not stated) |
| 85.9 nM | 84.8 nM | – | – | – | – | – | – | C[C@H](NC(=O)N(C)C1CCN(C2CCc3cc(-c4cncnc4)ccc32)CC1)c1ccc(C#CC2CC2)c(Cl)c1Cl (some centres not stated) |
| 148 nM | – | – | Not Active | – | – | – | – | Cc1cc(-c2ccc3c(c2)CCC3N2CCC(N(C)C(=O)N[C@@H](C)c3ccc(C#CC4CC4)c(Cl)c3Cl)C2)ncn1 (some centres not stated) |
| 303 nM | 96 nM | – | – | – | – | – | – | COC(=O)c1ccc([C@H](C)NC(=O)N(C)C2CCN(C3CCc4cc(-c5cc(C)ncn5)ccc43)CC2)c(Cl)c1Cl (some centres not stated) |
| 120 nM | 85.7 nM | – | – | – | – | – | – | COc1ccc2c(c1)CCC2N1CCC(N(C)C(=O)N[C@@H](C)c2ccc(OC)c(Cl)c2Cl)CC1 (some centres not stated) |
| 80 nM | 51 nM | – | – | 53.9 µL/min/mg | 62.3 µL/min/mg | 42.6 µL/min/mg | 19.2 µL/min/mg | Cc1cc(-c2ccc3c(c2)CCC3N2CCC(N(C)C(=O)N[C@@H](C)c3ccc(C#CC4CC4)c(Cl)c3Cl)CC2)ncn1 (some centres not stated) |
| 240 nM | 70 nM | – | – | 79.8 µL/min/mg | – | 244 µL/min/mg | – | COc1ccc([C@H](C)NC(=O)N(C)C2CCN(C3CCc4cc(-n5nccn5)ccc43)CC2)c(Cl)c1Cl (some centres not stated) |
| 282 nM | 117 nM | – | – | – | – | – | – | Cc1ccc2c(c1)CCC2N1CCC(N(C)C(=O)N[C@@H](C)c2ccc(C#CC3CC3)c(Cl)c2Cl)CC1 (some centres not stated) |
| 192 nM | 306 nM | – | – | – | – | – | – | CC[C@H](NC(=O)N(C)C1CCN(C2CCc3cc(-c4cc(C)ncn4)ccc32)CC1)c1ccc(C#CC2CC2)c(Cl)c1Cl (some centres not stated) |
| 156 nM | 10.6 nM | – | – | 165 µL/min/mg | 137 µL/min/mg | 157 µL/min/mg | 65.6 µL/min/mg | C#Cc1ccc([C@H](C)NC(=O)N(C)C2CCN(C3CCc4cc(-c5cc(C)ncn5)ccc43)CC2)c(Cl)c1Cl (some centres not stated) |
| 369 nM | 194 nM | > 30000 nM | – | – | – | – | – | Cc1cc(-c2ccc3c(c2)CCC3N2CCC(N(C)C(=O)N[C@@H](C)c3ccc(-c4cnccn4)c(Cl)c3Cl)CC2)ncn1 (some centres not stated) |
| 106 nM | – | – | Not Active | – | – | – | – | C#Cc1ccc([C@H](C)NC(=O)N(C)C2CCN(C3CCc4cc(C)ccc43)CC2)c(Cl)c1Cl (some centres not stated) |
